# Data published in ChEMBL document CHEMBL4513216, “Probing the Open Global Health Chemical Diversity Library for Multistage-Active Starting Points for Next-Generation Antimalarials” (ACS Infect Dis, 2020).
# Assay: Toxicity liver stage against HepG2, at 10uM
# Format: cell-based
# Parameters: test concentration 10 uM, cell line HepG2-A16-CD81EGFP
# Conditions: human, HepG2-A16-CD81EGFP cells; read-out: INHIBITION
# Outline: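 Uninfected HepG2-A16-CD81EGFP cells, 3 × 10^3 per well, 1536-well, plated on prespotted compound at 10 μM final, parasite-free screening media added to match infected plates; puromycin 10 μM positive, DMSO 0.5% negative; run in parallel with 48 h PbLuc assay at 37 °C, 5% CO2; viability by CellTiter-Glo luminescence, normalized to controls.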
row,SMILES,cytotoxicity at 10 µM [%]
1,O=C(CNC(=O)N1CCc2c([nH]c3ccc(Cl)cc23)C1)NCCCO,5.36
2,CCC(=O)NCC(Cc1cccc(F)c1)n1cccc1 (stereo not drawn),-0.765
3,Cc1nc(COCC2CNCc3nccn3C2)cs1 (stereo not drawn),1.79
4,CN1CC[C@]2(CN(C(=O)[C@H]3CCCO3)C[C@H]2c2ccccc2)C1=O,8.49
5,CN1C[C@@H]2COC[C@]2(C(=O)NCc2cccs2)C1,9.22
6,c1cncc(COCC2CN(Cc3ccsc3)Cc3ccnn3C2)c1 (stereo not drawn),-140
7,CC(C)NC(=O)C1CCN(c2nc3nc[nH]c(=O)c3s2)CC1,-3.79
8,Cc1nn(C)c(=O)c2nn(-c3ccc(F)cc3)c(C)c12,-0.839
9,CNC(=O)[C@H]1C[C@@H]2CN(C(=O)c3ccco3)C[C@@H]2N1S(C)(=O)=O,-10.2
10,c1cnc(-c2nn3c(CN4CCOCC4)nnc3s2)cn1,7.74
11,NC(=O)c1c[nH]nc1NCc1ccc2c(c1)OCO2,-2.9
12,Cc1cc(C)nc(N2CCC(c3cccc(CCC(=O)O)n3)CC2)n1,0.343
13,COCCN1CCC1c1cc(NC2CCCC2)nc(C)n1 (stereo not drawn),0.994
14,Cc1cc(Oc2ccccc2C)nc(C2CCCN2)n1 (stereo not drawn),1.22
15,CC(=O)N1CCC(c2[nH]ncc2S(C)(=O)=O)CC1,0.752
16,CN1CCC(c2cccc(-c3cccc(C(=O)O)c3)n2)CC1,-6.55
17,CCOCC(=O)N1C[C@@H](O)[C@H](NC(C)=O)C1,-4.48
18,Cc1cccc2nc(C(=O)N3CCCC[C@]4(C)NC(=O)CCC[C@H]34)cn12,-1.85
19,O=C(NCCO)C1CN(c2cncnc2)CCO1 (stereo not drawn),-29.9
20,COc1cccc(CC(=O)N2CCCC2c2nc(C)c(F)c(O)n2)c1 (stereo not drawn),-21.6
21,O=C(c1ccccn1)N1CCCC(c2ncncc2-c2ccncc2)C1 (stereo not drawn),-0.0141
22,Cn1ccc2ccnc(CC3CN(C(=O)c4cscn4)C3)c21,-28.6
23,Cc1ccnc(C2CCCN2C(=O)c2cnccn2)n1 (stereo not drawn),-14.1

row,SMILES,cytotoxicity at 10 µM [%]
1,O=C(c1cc[nH]n1)N1CCc2c(nc(N3CCCCC3)[nH]c2=O)C1,15.5
2,CN1CCCC(c2cccc(CCC(=O)NCc3ccccn3)n2)C1 (stereo not drawn),-14
3,CC(C)N1CCC(Cc2cc(-c3cc(F)ccc3C(=O)O)ncn2)C1 (stereo not drawn),7.49
4,CNc1cc(CNC(=O)c2ccncc2)nc(-c2ccncc2)n1,-7.16
5,NCCCC(=O)N1CCC2(CC1)CN(C(=O)c1ccc(Cl)cc1)CCO2,6.83
6,NC(=O)c1cccc(CS(=O)(=O)CC(O)Cn2cccn2)c1 (stereo not drawn),-2.45
7,CCC(CO)NC(=O)Nc1cc(F)ccc1SCC(F)F (stereo not drawn),12.6
8,CCn1nnnc1-c1cccc(NC(=O)CCOC(C)C)c1,-9.8
9,O=C(Cn1cnnn1)NC(c1ccccc1)c1ccc2c(c1)CCCO2 (stereo not drawn),-1.47
10,Cc1ccc(C2CSCCN2C(=O)c2ccccn2)cc1 (stereo not drawn),2.04
11,CC1(C)COCCN1C(=O)CCc1nc(-c2ccncc2)no1,-6.61
12,CCOc1ccc(NC(=O)c2scnc2CC)cc1CO,-9.48
13,Cc1cc(NC(=O)CN2CCOC(CN(C)C)C2)n(C)n1 (stereo not drawn),0.894
14,COC(=O)C1(NCc2nc(C)c(C)o2)CCC(C)CC1 (stereo not drawn),-5.54
15,CC1CCC(N2CCC(NS(=O)(=O)CCOC(C)C)CC2)CC1 (stereo not drawn),-0.45
16,CN(Cc1ncnn1C)C1CCN(c2sccc2C#N)C1=O (stereo not drawn),10.2
17,Cc1cc(C(=O)NC2CCN(c3nnc(C)c(C)c3C#N)CC2)no1,-2.12
18,Cc1nnc(NC(=O)NCCN(C(=O)OC(C)(C)C)C2CC2)s1,5.53
19,COc1ccc(CN2CC(n3cccn3)C2)cc1F,-0.483
20,CCOc1cccc2c1OCC(C(=O)NC(C)Cn1cccn1)=C2 (stereo not drawn),-1.18
21,CN(C)S(=O)(=O)c1ccc(=O)n(CC2CCCCO2)c1 (stereo not drawn),-8.58
22,CCn1cnnc1CNC(=O)N1CCOC(c2ccc(F)cc2)C1 (stereo not drawn),5.53
23,COCCN1CCC(CNC(=O)c2ccnc(-n3ccnc3)c2)CC1,-1.63

row,SMILES,cytotoxicity at 10 µM [%]
1,Cc1ccoc1C(=O)NCCS(=O)(=O)N1CCSCC1,-2.65
2,N#Cc1csc(CNCCOc2ccc(Cl)cn2)c1,-5.59
3,O=C(NCc1ccc(N2CC=CC2)cc1)Nc1nnc(C2CC2)s1,7.25
4,COCCNS(=O)(=O)c1ccc(Cl)c(C(=O)N(C)Cc2sccc2C)c1,-7.53
5,Oc1cccc(CNC2CCN(CCc3ccncc3)CC2)c1,-1.56
6,COC(=O)NCC(=O)NCC(C)(C)c1cccc(C(F)(F)F)c1,-3.36
7,O=C(c1cccnc1O)N(Cc1cccs1)CC1CCCO1 (stereo not drawn),-11.5
8,Cc1ccc(OCC(=O)NCC(F)(F)F)nc1,0.84
9,CS(=O)(=O)NCC1CCCN(C(=O)Nc2ccccc2F)C1 (stereo not drawn),-145
10,CCCN(CC(F)F)C(=O)CCc1c(C)nc2cc(O)nn2c1C,-147
11,CCc1nccn1C1CCCN(C(=O)c2cc(C3CC3)on2)C1 (stereo not drawn),-6.96
12,O=C(CNC(=O)Nc1c(F)cc(F)cc1-c1ccccc1)NC1CC1,-13.5
13,COCCS(=O)(=O)NC(C)c1ccccc1Br (stereo not drawn),1.02
14,CCN(C(=O)NCc1ncc(C)c(OC)c1C)C(C)c1cccnc1 (stereo not drawn),1.84
15,Cc1cc(S(=O)(=O)Nc2onc(C)c2C)c(C)s1,-4.96
16,CC(=O)NCCNC(=O)NCc1ccc(Br)cc1Cl,5.19
17,CC(c1ccccc1)N1CCC(NC(=O)CCc2ccsc2)CC1 (stereo not drawn),0.91
18,COc1ccc(C(NCc2cccc(O)c2)C2CC2)cc1 (stereo not drawn),4.99
19,Cc1ccc(CCC(=O)N(C)CCN2CCOCC2)c(C)c1,-4.51
20,Cc1ccc(CC2CCCN2CC(=O)NCc2cccnc2)cc1 (stereo not drawn),-3.83
21,CS(=O)(=O)N[C@@H]1CCN(Cc2ccncc2)[C@H]1Cc1cccnc1,-79.7
22,COCCC(=O)N1CCC2(CN(Cc3cccc(F)c3)C2)C1,-74
23,CNc1ncc(-c2ccc(NC(=O)[C@@H]3CCCCN3)cc2)cn1,-7.66

row,SMILES,cytotoxicity at 10 µM [%]
1,CN1CCN(CC2CC2)C(=O)c2cnc(N3CCC(CO)CC3)nc21,-3.14
2,Cc1nc(O)cc(CCNC(=O)CN2CCCCCC2)n1,0.458
3,Cc1cnc(C)c(N2CCC(C(=O)O)(n3ccc(C(C)(C)C)n3)CC2)n1,20.4
4,CC(=O)NC1CCN(c2nc(C)nc3c2c(C)nn3C)C1 (stereo not drawn),8.32
5,COCCN1CCC(CN(CC2CCCO2)C(=O)Cc2cccs2)CC1 (stereo not drawn),-0.894
6,Cc1ccccc1C1CCN(CCn2cc(-c3nccs3)nn2)C1 (stereo not drawn),-1.29
7,CN(Cc1nc(C2CC2)no1)C(=O)CN1CC(c2ccccc2)CC1=O (stereo not drawn),2.11
8,CSc1ccccc1-n1ccnc1-c1cn(C2CCNCC2)nn1,-0.67
9,COCc1ncn(Cc2nc(-c3ccc(OC)c(OC)c3)oc2C)n1,-4.77
10,CC(Cc1ccc2c(c1)OCO2)c1cn(CCc2c[nH]cn2)nn1 (stereo not drawn),8.66
11,CN(C)C[C@@H]1CN(C(=O)c2cc(S(N)(=O)=O)ccc2F)C[C@@H]1CO,4.83
12,CC(C)Cc1ncc2c(n1)CN(c1nccc(NC(C)C)n1)C2,-10.7
13,Cc1cc(C)n(CC(C)NCCN2CCc3ccccc32)n1 (stereo not drawn),-7.73
14,COc1ccc2c(c1)CC(C(=O)N(C)Cc1noc3c1CCCC3)CO2 (stereo not drawn),-0.551
15,CSc1nccc(NCC2CNCCO2)n1 (stereo not drawn),2.56
16,O=C(O)c1ccnc(-c2ccnc(N3CCCCCC3)n2)c1,-10
17,CCN1CC2(CCN(CC3COCCO3)CC2)OC1=O (stereo not drawn),-4.15
18,O=C1CCCCN1Cc1cccc(OC(F)F)c1,3.17
19,CC(=O)N1CCCN(c2nccc(-c3cn(C)nc3C)n2)CC1,22.3
20,CCOc1ccc(Cl)c(C(=O)N2CCN(CC(C)(C)O)CC2)n1,-5.72
21,CC(C)c1nn(C)c(N(C)C)c1CNCc1cccc2c1OCO2,-4.66
22,COc1ccnc(N2CCN(CC(O)CN3CCOCC3)CC2)n1 (stereo not drawn),-3.44
23,Cc1nccn1C1CCCN(C(=O)c2ccc3cc[nH]c3c2)C1 (stereo not drawn),-9.69

row,SMILES,cytotoxicity at 10 µM [%]
1,CN(Cc1cnccn1)S(=O)(=O)N1CCCC1c1ccco1 (stereo not drawn),-15.6
2,COc1cccc(-n2nnc(C(=O)N3CCN(C(C)=O)CC3)c2C)c1,-13.2
3,Cn1ccnc1CN1CCN(CC(O)c2ccccc2)CC1 (stereo not drawn),-11.4
4,Cc1nc(C)n(CC2CCCCN2CCc2ccncc2)n1 (stereo not drawn),-6.3
5,Cc1cc(C)n(CC2CCCN2CCS(C)(=O)=O)n1 (stereo not drawn),-3.95
6,Cc1nc2ccccc2c(=O)n1CCCC(=O)N1CCNC(=O)CC1,-11.8
7,CCC1CN(CC(=O)N2CCN(C(C)=O)CC2)CCN1CCOC (stereo not drawn),-7.58
8,Cc1ncsc1C(=O)NCCSCCCO,-11.3
9,CC(=O)NC1CCCN(C(=O)Nc2cnc3c(cnn3C(C)C)c2)C1 (stereo not drawn),-4.67
10,COCCC(=O)N1CCC2(CCN(Cc3ccc(C)cc3)CC2)C1,-74.4
11,c1cnc2c(c1)CN(C1CCOC1)CCN2CC1CC1 (stereo not drawn),4.92
12,CN(C)C[C@]12COC[C@H]1CN(Cc1ccc3ccccc3n1)C2,6.77
13,O=C(c1cscn1)N1C[C@H]2CCCC(OCc3cccnc3)[C@H]2C1 (stereo partly drawn),-6.61
14,O=C(Nc1ccccc1)C1CN(CC2CC2)CC12CCOCC2 (stereo not drawn),-6.36
15,Cc1c(F)cccc1S(=O)(=O)NCCN,1.99
16,Cn1nc(Cn2ccnc2)c2c1CN(c1ncccn1)C2,5.3
17,CC[C@@H]1N(CC2CC2)CCC[C@]12CCC(=O)N2CCOC,-5.15
18,Cc1ccc2c(n1)N(C)CCN(Cc1ccco1)C2,-4.97
19,CCn1cc(CN2C[C@@H]3CC[C@H]2CN(C(=O)C2CCC2)C3)cn1,3.5
20,Cc1nnsc1C(=O)N1C[C@@H]2CC[C@H]1CN(c1cnccn1)C2,9.88
21,Nc1ncnc2[nH]c(N3CCCCC3)nc12,-1.43
